This is a sample that favours compounds with a hit; in the whole collection about 6.8% have one here.
Her2 expr inh = inhibitors of human Her2 kinase expression. SKBR-3 HER2 protein level, AlphaScreen, 18-24 h; hits give low values. HER2 level % of control, % at 10 µM. 65,000 tested, 0.69% active. AID 645;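 active means HER2 level under 5% of the carrier-only control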;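 further: 100% = DMSO carrier and 0% = 500 nM PU-H71 HSP90 inhibitor; lower value means stronger loss of Her2 protein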
Cdc25B inh = inhibitors of human Cdc25B phosphatase | P30305 | recombinant Cdc25B, OMFP fluorescence Ex485/Em525 | inhibition, %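 (compounds tested at 10 µM final in the well)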 | 65,000 tested, 0.1% active | AID 368; in the data active means inhibition above about 50%
M1 ag = activates the M1 muscarinic receptor; AID 626; CHO-M1 cells, Fluo-4 calcium fluorescence, agonist mode; hits give high values; 64,000 tested, 3% active; B-score at 10 µM;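 active means fluorescence rise, raw or as B-score row- and column-corrected plate score, outside the 99.7% band of its plate's samples, either direction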
HEK293 NFkB inh = lowers PMA/ionomycin-induced NF-kB signal in HEK293 cells; HEK-293 NF-kB luciferase reporter, luminescence; 62,000 tested, 0.21% active; inhibition, % at 3 µM;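 active means inhibition above the mean of all tested compounds plus 3 SD, cut at about 40% in these data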;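 further: 0% = stimulated DMSO wells and 100% = 10 µM reference inhibitor 5653914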
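System: NF-kB luciferase reporter HEK-293 cells | Replication: Single test | Control set: DMSO vs reference inhibitor | Evaluation: % inhibition | Schedule: 1 h pretreatment, 16 h stimulation, 37 °C | Probe or stimulus: PMA with ionomycin | Compound dosing: One dose, 3 µM | Detection: Luciferase luminescence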
DUSP1 inh = inhibitors of human MKP-1 phosphatase; recombinant MKP-1, OMFP hydrolysis fluorescence; inhibition, %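 (compounds tested at a single concentration somewhere between 10 and 100 µM)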; 65,000 tested, 0.15% active; AID 374;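 active means inhibition above about 50%, limit read from the data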;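 further: 0% = DMSO max control wells and 100% = wells with enzyme stopped by NaOH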
Target sequence (P28562 whole entry, looked up): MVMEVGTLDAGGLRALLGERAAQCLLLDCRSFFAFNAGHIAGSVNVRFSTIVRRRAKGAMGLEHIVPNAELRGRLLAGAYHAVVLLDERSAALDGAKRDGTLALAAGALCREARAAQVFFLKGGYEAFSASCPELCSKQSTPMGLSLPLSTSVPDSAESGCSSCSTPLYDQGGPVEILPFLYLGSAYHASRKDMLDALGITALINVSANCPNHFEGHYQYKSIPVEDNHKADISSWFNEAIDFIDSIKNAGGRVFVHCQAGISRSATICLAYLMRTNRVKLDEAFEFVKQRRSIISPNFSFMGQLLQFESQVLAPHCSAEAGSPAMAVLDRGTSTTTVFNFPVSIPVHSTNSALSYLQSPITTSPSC
M1 antagonist = blocks the rat M1 muscarinic receptor response to acetylcholine; P08482; CHO-M1 cells, Fluo-4 calcium, ACh EC80 antagonist mode; hits give low values; AID 628; B-score at 10 µM; 64,000 tested, 3.4% active;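 active means calcium fluorescence response, raw or row-and-column corrected B-score, differing from the plate sample mean either way at a set confidence level, mostly lower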
M1 antag confirm = confirmation of rat M1 muscarinic receptor antagonists; shares compounds with M1 antagonist; CHO-M1 cells, Fluo-4 calcium, ACh EC80 antagonism; hits give low values; calcium response (max-min fluorescence) at 10 µM; 1,700 tested, 43% active;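 active means calcium response below the same-plate mean of wells given acetylcholine alone at its 80%-effect dose, minus 3 SD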;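 further: raw fluorescence intensity difference in arbitrary instrument units and not normalized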
mGluR4 antag = acts on human mGluR4 in M1 antagonist selectivity test | shares compounds with M1 antagonist | CHO-mGluR4 calcium flux, Fluo-4 fluorescence, glutamate EC80; hits give low values | fluorescence response (max-min) at 10 µM | 1,700 tested, 0.9% active | AID 678;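 active means fluorescence response below the plate's average for near-maximal glutamate wells, less 3 SD of those wells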;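 further: raw unnormalized fluorescence span taken in the window right after glutamate addition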
The depositor's hits bear a star.

For CSc1nc(C)cc(OCNC(=O)c2cccs2)n1 the results were Her2 expr inh 93.0, Cdc25B inh 1.5, M1 ag 0.457, HEK293 NFkB inh 24.0, DUSP1 inh -8.7 and M1 antagonist -0.315.
NC(=O)CSc1nnc(-c2ccc(S(=O)(=O)N3CCOCC3)cc2)n1CC1CCCO1 (configuration not stated) was read as Her2 expr inh 112.7, Cdc25B inh -1.9, M1 ag 0.444, HEK293 NFkB inh -4.9, DUSP1 inh -10.0 and M1 antagonist -1.97.
For Cc1nnc(SCc2ccccc2F)n1NCc1cccs1 the results were Her2 expr inh 106.1, Cdc25B inh -8.1, M1 ag -0.329, HEK293 NFkB inh 7.5, DUSP1 inh -0.2 and M1 antagonist -0.656.
Cc1ccccc1N1C(=O)C2ON(c3ccccc3)C(c3cccnc3)C2C1=O (configuration not stated) was read as Her2 expr inh 101.8, Cdc25B inh -14.1, M1 ag -0.161, DUSP1 inh -22.6 and M1 antagonist 0.232.
Screening COc1ccc2cc(CN(CCO)C(=O)c3ccccc3F)c(=O)[nH]c2c1 returned Her2 expr inh 110.5, Cdc25B inh 4.8, M1 ag -0.00747, HEK293 NFkB inh 17.1, DUSP1 inh 3.1, M1 antagonist -2.73*, M1 antag confirm 670 and mGluR4 antag 249.
`COc1cccc2cc(C(=O)N3CCN(C45CC6CC(CC(C6)C4)C5)CC3)c(=O)oc12` gave Her2 expr inh 77.5, Cdc25B inh 24.0, M1 ag 0.503, HEK293 NFkB inh 4.3, DUSP1 inh 15.3, M1 antagonist -1.76*, M1 antag confirm 412* and mGluR4 antag 201.
Screening COc1ccc(C(=O)N2CCN(C(=O)Cc3ccccc3)CC2)cc1OC returned Her2 expr inh 115.8, Cdc25B inh -5.9, M1 ag -0.556, HEK293 NFkB inh 21.6, DUSP1 inh 15.0, M1 antagonist -3.68*, M1 antag confirm 519 and mGluR4 antag 181.
COc1ccccc1S(=O)Cc1ccc(C(=O)NC2CCCC2)o1 (configuration not stated) was read as Her2 expr inh 73.2, Cdc25B inh -10.9, M1 ag -0.212, HEK293 NFkB inh 17.2, DUSP1 inh -3.7 and M1 antagonist 0.227.
`CCOc1ccc(C(C)=O)cc1COc1ccc(-n2cnnn2)cc1` gave Her2 expr inh 123.2, Cdc25B inh -6.9, M1 ag -0.237, HEK293 NFkB inh 11.3, DUSP1 inh -2.9 and M1 antagonist -0.903.
For COc1cc(C)c(S(=O)(=O)NCc2cccs2)cc1C the results were Her2 expr inh 96.2, Cdc25B inh -3.2, M1 ag -0.394, HEK293 NFkB inh -3.6, DUSP1 inh 4.1 and M1 antagonist 0.314.
For CCC(C)NC(=O)COc1ccc(S(=O)(=O)N2CCOCC2)cc1 (configuration not stated) the results were Her2 expr inh 109.0, Cdc25B inh 22.7, M1 ag 0.114, HEK293 NFkB inh 8.5, DUSP1 inh 3.0 and M1 antagonist 0.974.
CC(C)CCNC(=O)C(C)N(Cc1ccc(F)cc1)C(=O)c1ccc(CN2CCCCC2)o1 (configuration not stated) was read as Her2 expr inh 89.7, Cdc25B inh -26.3, M1 ag -0.143, HEK293 NFkB inh 9.9, DUSP1 inh 3.1, M1 antagonist -3.25*, M1 antag confirm 595 and mGluR4 antag 219.
CN(C(=O)c1cc2n(n1)C(C(F)(F)F)CC(c1ccco1)N2)c1ccccc1 (configuration not stated) was read as Her2 expr inh 74.4, Cdc25B inh -17.2, M1 ag 1.14, HEK293 NFkB inh 15.7, DUSP1 inh -16.1, M1 antagonist -2.92*, M1 antag confirm 662 and mGluR4 antag 230.
`CCCCC(CCC(=O)Nc1ccccc1C(=O)OCC)C(=O)O` (configuration not stated) gave Her2 expr inh 80.9, Cdc25B inh 11.8, M1 ag 1.46, HEK293 NFkB inh 8.5, DUSP1 inh 8.6, M1 antagonist -4.29*, M1 antag confirm 685 and mGluR4 antag 251.
CCCCC(=O)Nc1ccc(N2CCN(C(=O)CC)CC2)cc1 was read as Her2 expr inh 72.9, Cdc25B inh 8.0, M1 ag 0.988, HEK293 NFkB inh 17.9, DUSP1 inh 16.6 and M1 antagonist -0.0021.
Screening COc1ccc(Cl)cc1NC(=O)CN1CCC(n2nnc3ccccc32)CC1 returned Her2 expr inh 73.7, Cdc25B inh -3.8, HEK293 NFkB inh 21.3 and DUSP1 inh 20.7.
For CN(C1CCCCC1)S(=O)(=O)c1ccc(S(=O)(=O)N2CCCC2)cc1 the results were Her2 expr inh 81.8, Cdc25B inh -9.1, M1 ag 0.298, HEK293 NFkB inh 6.7, DUSP1 inh 6.2, M1 antagonist -3.28*, M1 antag confirm 327* and mGluR4 antag 236.
Screening NC(=O)C1(N2CCCCC2)CCN(C(=O)CSc2nc3ccccc3s2)CC1 returned Her2 expr inh 89.9, Cdc25B inh -2.1, M1 ag -1.2, HEK293 NFkB inh 10.3, DUSP1 inh 32.9 and M1 antagonist 0.0864.
`COC(=O)C1CCCN1C(C(=O)NC1CCCCC1)c1ccc(Cl)cc1` (configuration not stated) gave Her2 expr inh 95.1, Cdc25B inh -7.0, M1 ag 0.473, HEK293 NFkB inh 7.6, DUSP1 inh -2.3 and M1 antagonist 0.191.
C=CC(C)Sc1nc2c(c(=O)n(C)c(=O)n2C)n1Cc1ccccc1Cl (configuration not stated) was read as Her2 expr inh 92.6, Cdc25B inh 2.5, M1 ag 0.522, HEK293 NFkB inh 2.3, DUSP1 inh 12.6, M1 antagonist -4.51*, M1 antag confirm 594 and mGluR4 antag 265.
`CCN1CCN(c2ccc(NC(=O)c3cccnc3)cc2Cl)CC1` gave Her2 expr inh 103.8, Cdc25B inh -3.6, M1 ag -0.863, HEK293 NFkB inh 14.0, DUSP1 inh -7.7, M1 antagonist -3.56*, M1 antag confirm 460* and mGluR4 antag 190.
`COc1ccccc1S(=O)Cc1ccc(C(=O)NCCc2ccc(Cl)cc2)o1` (configuration not stated) gave Her2 expr inh 73.4, Cdc25B inh -15.1, M1 ag 2.44, HEK293 NFkB inh 18.9, DUSP1 inh -0.4, M1 antagonist -3.15*, M1 antag confirm 545 and mGluR4 antag 193.
